The values that follow come from ChEMBL document CHEMBL1127615, “5,7-Dimethoxy-3-(4-pyridinyl)quinoline is a potent and selective inhibitor of human vascular beta-type platelet-derived growth factor receptor tyrosine kinase” (J Med Chem, 1994).

A short description of experiment [1]: Inhibition of vascular smooth muscle cell proliferation by [3H]thymidine incorporation. The class given is functional. Particulars: Homo sapiens. A digest of the protocol:
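Primary human vascular smooth muscle cells, serum-starved 48 h, then inhibitor for 2 h, PDGF-BB (10 ng/mL) for 24 h, then [3H]thymidine (0.5 μCi/mL) for 24 h more. Cells were washed with ice-cold 5% TCA, extracted with 0.1 N NaOH (30 min, 25 °C), neutralized and counted. Inhibition is relative to vehicle (≤0.5% DMSO).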
(In general: Dividing cells build labelled thymidine or BrdU into new DNA.)

The target of experiment [2] is Platelet-derived growth factor receptor (Homo sapiens, UniProt P09619+P16234). Briefly: Inhibition of Platelet-derived growth factor receptor tyrosine kinase. The class given is protein-complex assay.
Experiment [3] concerns the target Receptor tyrosine-protein kinase erbB-2 (Homo sapiens, UniProt P04626). Briefly: Inhibition of erbB2 receptor.
Experiment [4] concerns the target Tyrosine-protein kinase Lck (Homo sapiens, UniProt P06239). Briefly: Inhibition of p56 lck kinase.
In another experiment the target is Protein kinase C (PKC). Kind of experiment: Inhibition of Serine/threonine protein kinases C. The class given is protein assay, Homo sapiens.

SMILES strings stand for the structures.

Sequence of Receptor tyrosine-protein kinase erbB-2 (P04626 whole entry): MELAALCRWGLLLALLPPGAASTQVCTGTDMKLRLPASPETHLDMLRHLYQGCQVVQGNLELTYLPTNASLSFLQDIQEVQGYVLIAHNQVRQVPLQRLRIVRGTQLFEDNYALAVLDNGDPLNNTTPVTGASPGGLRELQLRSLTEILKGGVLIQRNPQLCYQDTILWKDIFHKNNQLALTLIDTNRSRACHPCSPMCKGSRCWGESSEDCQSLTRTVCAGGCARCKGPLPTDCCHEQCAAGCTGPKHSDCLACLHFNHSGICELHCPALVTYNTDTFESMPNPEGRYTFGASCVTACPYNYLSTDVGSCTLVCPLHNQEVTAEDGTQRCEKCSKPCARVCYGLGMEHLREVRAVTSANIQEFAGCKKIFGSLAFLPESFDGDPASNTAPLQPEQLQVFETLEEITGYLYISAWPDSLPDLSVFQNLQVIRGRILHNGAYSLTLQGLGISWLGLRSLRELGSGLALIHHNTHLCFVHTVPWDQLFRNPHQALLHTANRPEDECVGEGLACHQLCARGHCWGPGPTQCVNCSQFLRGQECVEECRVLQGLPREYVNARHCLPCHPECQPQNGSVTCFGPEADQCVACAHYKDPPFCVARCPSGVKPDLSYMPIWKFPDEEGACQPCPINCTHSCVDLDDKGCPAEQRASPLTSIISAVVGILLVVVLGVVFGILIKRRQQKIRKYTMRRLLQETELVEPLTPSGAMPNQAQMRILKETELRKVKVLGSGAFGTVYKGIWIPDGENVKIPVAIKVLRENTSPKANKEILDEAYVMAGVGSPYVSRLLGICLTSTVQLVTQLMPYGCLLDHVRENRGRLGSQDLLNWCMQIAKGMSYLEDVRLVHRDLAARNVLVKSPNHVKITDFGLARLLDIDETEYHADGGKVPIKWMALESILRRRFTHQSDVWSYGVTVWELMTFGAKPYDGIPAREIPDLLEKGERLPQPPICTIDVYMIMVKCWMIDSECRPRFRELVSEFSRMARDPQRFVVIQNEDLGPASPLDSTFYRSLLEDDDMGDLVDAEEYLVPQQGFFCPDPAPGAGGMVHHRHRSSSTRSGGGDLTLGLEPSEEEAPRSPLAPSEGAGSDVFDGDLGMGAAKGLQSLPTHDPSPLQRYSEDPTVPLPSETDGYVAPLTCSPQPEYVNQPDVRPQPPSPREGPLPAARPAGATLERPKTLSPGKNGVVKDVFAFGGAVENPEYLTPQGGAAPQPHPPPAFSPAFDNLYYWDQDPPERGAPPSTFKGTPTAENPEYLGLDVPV
Sequence of Tyrosine-protein kinase Lck (P06239 whole entry): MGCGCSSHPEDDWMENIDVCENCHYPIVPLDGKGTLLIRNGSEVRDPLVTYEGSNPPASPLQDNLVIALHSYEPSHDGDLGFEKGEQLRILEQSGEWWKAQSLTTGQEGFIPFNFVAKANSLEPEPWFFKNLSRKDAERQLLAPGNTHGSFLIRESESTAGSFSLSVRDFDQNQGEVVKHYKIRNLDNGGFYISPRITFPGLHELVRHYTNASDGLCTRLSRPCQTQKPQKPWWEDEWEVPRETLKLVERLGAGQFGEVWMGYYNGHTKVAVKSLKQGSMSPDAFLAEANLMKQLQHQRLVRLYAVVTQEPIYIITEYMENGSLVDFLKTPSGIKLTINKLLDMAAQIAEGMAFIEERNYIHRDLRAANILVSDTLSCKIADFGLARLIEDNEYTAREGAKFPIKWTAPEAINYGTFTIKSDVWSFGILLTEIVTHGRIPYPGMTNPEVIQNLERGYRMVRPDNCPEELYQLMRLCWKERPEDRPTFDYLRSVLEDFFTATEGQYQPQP

In the case of `COc1ccc2cc(-c3ccncc3)cnc2c1`, the IC50 – broadly, the midpoint of a concentration-inhibition curve – in experiment [1] was 6.5 µM; in experiment [2], 0.6 µM. As to `COc1ccc2ncc(-c3ccncc3)c(C)c2c1`, the half-inhibitory concentration (IC50) in experiment [2] is more than 50 µM. Consider `COc1cc2cc(-c3ccncc3)cnc2cc1OC`, for which the IC50 was 1.8 µM in experiment [1], more than 10 µM in experiment [3], more than 10 µM in experiment [4] and more than 10 µM at Protein kinase C (PKC). Regarding `COc1cc2ncc(-c3ccncc3)cc2c(OC)c1OC`, the IC50 in experiment [1] was 3.5 µM; in experiment [2] it was 0.4 µM. In experiment [2], `c1ccc2ncc(-c3ccncc3)cc2c1` came in with an IC50 of 1.5 µM. With `COc1cc(OC)c2cc(-c3ccncc3)cnc2c1`, the IC50 in experiment [1] is 0.9 µM; in experiment [3] it was more than 10 µM; against Protein kinase C (PKC), more than 10 µM. For the compound `Oc1cc(O)c2cc(-c3ccncc3)cnc2c1`, the IC50 in experiment [1] is 5.5 µM; in experiment [2], 1.3 µM.

Take `Oc1cc2cc(-c3ccncc3)cnc2cc1O`: the IC50 in experiment [2] was 36 µM; against Protein kinase C (PKC), more than 10 µM. On the same counts, the results for `Clc1ccc2cc(-c3ccncc3)cnc2c1` are 0.3 µM and more than 10 µM. For the compound `COc1ccc2ncc(-c3ccncc3)cc2c1`, in experiment [2], it took 0.4 µM to reach half-maximal inhibition (IC50). The same measure, in the same setting: with `COc1ccc2c(C)c(-c3ccncc3)cnc2c1` the figure was more than 50 µM. For the compound `Oc1ccc2cc(-c3ccncc3)cnc2c1`, the IC50 in experiment [1] was more than 10 µM; in experiment [2], 9.2 µM.
